Reference: ChEMBL document CHEMBL4477200, “Design, Synthesis, and Preclinical Evaluation of 4-Substituted-5-methyl-furo[2,3-d]pyrimidines as Microtubule Targeting Agents That Are Effective against Multidrug Resistant Cancer Cells” (J Med Chem, 2016)
Calls of active or inactive are those of the source. No cut-off for these calls is given here.

What was measured:
[1] = test system: HeLa; assay: Cell cycle arrest in human HeLa cells assessed as accumulation at G2/M phase at 5 times IC50 after 18 hrs by flow cytometry (reference value: 17.11 +/- 1.09%); type: functional
[2] = target: Tubulin (Homo sapiens) (UniProt P68371+Q9H4B7+P0DPH7+P68366+Q13509+Q71U36+P04350+Q3ZCM7+P07437+P68363+Q9BQE3+Q6PEY2+Q13885+Q9BVA1+Q9BUF5); assay: Induction of microtubule disruption in human HeLa cells assessed as multipolarization of spindle at 5 times IC50 incubated for 18 hrs by indirect immunofluorescence analysis relative to vehicle-treated control; type: cell-based
In short: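 Mitotic spindles and microtubules were imaged by indirect immunofluorescence with a β-tubulin antibody and compared with vehicle-treated cells.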

[3] = target: T1, Tubulin (Bos taurus) (UniProt Q6B856+Q862L2+Q862F3); assay: Displacement of [3H]colchicine from tubulin in bovine brain homogenate at 1 uM incubated for 10 mins by DEAE-cellulose filter assay; type: tissue-based
[4] = target: T1, Tubulin (Bos taurus); assay: Inhibition of [3H]colchicine binding to tubulin in bovine brain homogenate at 5 uM incubated for 10 mins by DEAE-cellulose filter assay; type: tissue-based
[5] = test system: CCRF-CEM; assay: Cytotoxicity against human CCRF-CEM cells assessed as growth inhibition after 48 hrs by SRB assay; type: functional
[6] = test system: MOLT-4; assay: Cytotoxicity against human MOLT4 cells assessed as growth inhibition after 48 hrs by SRB assay; type: functional; settings: MOLT-4, 48 h
[7] = test system: SR; assay: Cytotoxicity against human SR cells assessed as growth inhibition after 48 hrs by SRB assay; type: functional
[8] = test system: HOP-62; assay: Cytotoxicity against human HOP62 cells assessed as growth inhibition after 48 hrs by SRB assay; type: functional; settings: HOP-62, 48 h
[9] = test system: HOP-92; assay: Cytotoxicity against human HOP92 cells assessed as growth inhibition after 48 hrs by SRB assay; type: functional; settings: HOP-92, 48 h
[10] = test system: NCI-H226; assay: Cytotoxicity against human NCI-H226 cells assessed as growth inhibition after 48 hrs by SRB assay; type: functional; settings: NCI-H226, 48 h
[11] = test system: NCI-H322M; assay: Cytotoxicity against human NCI-H322M cells assessed as growth inhibition after 48 hrs by SRB assay; type: functional
[12] = test system: NCI-H460; assay: Cytotoxicity against human NCI-H460 cells assessed as growth inhibition after 48 hrs by SRB assay; type: functional; settings: NCI-H460, 48 h
[13] = test system: NCI-H522; assay: Cytotoxicity against human NCI-H522 cells assessed as growth inhibition after 48 hrs by SRB assay; type: functional; settings: NCI-H522, 48 h
[14] = test system: COLO 205; assay: Cytotoxicity against human COLO205 cells assessed as growth inhibition after 48 hrs by SRB assay; type: functional; settings: COLO 205, 48 h
[15] = test system: HCT-116; assay: Cytotoxicity against human HCT116 cells assessed as growth inhibition after 48 hrs by SRB assay; type: functional; settings: HCT-116, 48 h
[16] = test system: KM12; assay: Cytotoxicity against human KM12 cells assessed as growth inhibition after 48 hrs by SRB assay; type: functional; settings: KM12, 48 h
[17] = test system: SF-268; assay: Cytotoxicity against human SF268 cells assessed as growth inhibition after 48 hrs by SRB assay; type: functional; settings: SF-268, 48 h
[18] = test system: SF-539; assay: Cytotoxicity against human SF539 cells assessed as growth inhibition after 48 hrs by SRB assay; type: functional; settings: SF-539, 48 h
[19] = test system: SNB-19; assay: Cytotoxicity against human SNB19 cells assessed as growth inhibition after 48 hrs by SRB assay; type: functional; settings: SNB-19, 48 h
[20] = test system: LOX IMVI; assay: Cytotoxicity against human LOXIMVI cells assessed as growth inhibition after 48 hrs by SRB assay; type: functional
[21] = test system: Malme-3M; assay: Cytotoxicity against human MALME-3M cells assessed as growth inhibition after 48 hrs by SRB assay; type: functional
[22] = test system: MDA-MB-435; assay: Cytotoxicity against human MDA-MB-435 cells assessed as growth inhibition after 48 hrs by SRB assay; type: functional, cell-based
[23] = test system: SK-MEL-28; assay: Cytotoxicity against human SK-MEL-28 cells assessed as growth inhibition after 48 hrs by SRB assay; type: functional; settings: SK-MEL-28, 48 h
[24] = test system: SK-MEL-5; assay: Cytotoxicity against human SK-MEL-5 cells assessed as growth inhibition after 48 hrs by SRB assay; type: functional; settings: SK-MEL-5, 48 h
[25] = test system: UACC-62; assay: Cytotoxicity against human UACC62 cells assessed as growth inhibition after 48 hrs by SRB assay; type: functional; settings: UACC-62, 48 h
[26] = test system: OVCAR-8; assay: Cytotoxicity against human OVCAR8 cells assessed as growth inhibition after 48 hrs by SRB assay; type: functional; settings: OVCAR-8, 48 h
[27] = test system: NCI/ADR-RES; assay: Cytotoxicity against human NCI-ADR-RES cells assessed as growth inhibition after 48 hrs by SRB assay; type: functional
[28] = test system: 786-0; assay: Cytotoxicity against human 786-0 cells assessed as growth inhibition after 48 hrs by SRB assay; type: functional; settings: 786-0, 48 h
[29] = test system: CAKI-1; assay: Cytotoxicity against human Caki1 cells assessed as growth inhibition after 48 hrs by SRB assay; type: functional; settings: CAKI-1, 48 h
[30] = test system: DU-145; assay: Cytotoxicity against human DU145 cells assessed as growth inhibition after 48 hrs by SRB assay; type: functional; settings: DU-145, 48 h
[31] = test system: Hs-578T; assay: Cytotoxicity against human Hs 578T cells assessed as growth inhibition after 48 hrs by SRB assay; type: functional
[32] = test system: BT-549; assay: Cytotoxicity against human BT549 cells assessed as growth inhibition after 48 hrs by SRB assay; type: functional; settings: BT-549, 48 h
[33] = test system: MDA-MB-468; assay: Cytotoxicity against human MDA-MB-468 cells assessed as growth inhibition after 48 hrs by SRB assay; type: functional; settings: MDA-MB-468, 48 h
[34] = test system: HeLa; assay: Antiproliferative activity against multidrug resistant human HeLa cells expressing wild type beta3 tubulin after 48 hrs by SRB assay; type: functional, cell-based
In short: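 SRB assay; IC50 is the mean of three independent experiments, each run in triplicate. Cells were kept at 37 °C under 5% CO2. HeLa and SK-OV-3 lines (parental and MDR1-M6/6) were grown in Basal Medium Eagle with 10% FBS, 1% GlutaMAX and 50 µg/mL gentamycin. HeLa WTβIII was grown in DMEM with 10% FBS.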

[35] = test system: SK-OV-3; assay: Relative ratio of IC50 for human SKOV3 cells expressing MDR1-M6/6 to IC50 for human SKOV3 cells; type: functional
In short: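 Rr is the IC50 in Pgp-expressing SK-OV-3 MDR1-M6/6 cells divided by the IC50 in parental SK-OV-3 cells. Both IC50s come from the SRB assay, averaging three independent experiments run in triplicate.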

[36] = test system: Tubulin (Rattus norvegicus); assay: Induction of microtubule depolymerization in rat A10 cells at 2 times EC50 incubated for 18 hrs by indirect immunofluorescence analysis
[37] = test system: MDA-MB-435; assay: Antitumor activity against human MDA-MB-435 cells xenografted in nude mouse assessed as tumor growth inhibition at 60 mg/kg, ip dosed on day 0 to 2 and 50 mg/kg, ip on day 8 relative to control

`COc1ccc(N(C)c2ncnc3occ(C)c23)cc1` was tested, and the Activity [1] was 66.99%, the Activity [2] was “Active” and the inhibition [3] was 71%. The inhibition [4] was 96%, the GI50 [5] was under 10 nM and the GI50 [6] was under 10 nM. For the same molecule, the GI50 [7] was under 10 nM, the GI50 [8] was 18.4 nM and the GI50 [9] was 62.5 nM. It also gave a GI50 [10] of under 10 nM, a GI50 [11] of over 100000 nM and a GI50 [12] of under 10 nM. The GI50 [13] was under 10 nM, the GI50 [14] was under 10 nM and the GI50 [15] was under 10 nM. For the same molecule, the GI50 [16] was under 10 nM, the GI50 [17] was 10.1 nM and the GI50 [18] was under 10 nM. It also gave a GI50 [19] of under 10 nM, a GI50 [20] of under 10 nM and a GI50 [21] of 38.7 nM. It also gave a GI50 [22] of under 10 nM, a GI50 [23] of under 10 nM and a GI50 [24] of under 10 nM. For the same molecule, the GI50 [25] was 29.6 nM, the GI50 [26] was under 10 nM and the GI50 [27] was under 10 nM. The GI50 [28] was under 10 nM, the GI50 [29] was under 10 nM and the GI50 [30] was under 10 nM. It also gave a GI50 [31] of under 10 nM, a GI50 [32] of 59.6 nM and a GI50 [33] of under 10 nM. The IC50 [34] was 8.1 nM, the “Ratio IC50” value [35] was 1.1 and the Activity [36] was “Active”. The TGI [37] was “Active”.
